Data as given in ChEMBL document CHEMBL5674868, “Cancer Cells Hijack PRC2 to Modify Multiple Cytokine Pathways” (PLoS One, 2015).
Calls of active or inactive are those of the source. The calls are words filed in the database; no cut-off is given here.

Legend:
Format in all cases: cell-based
[1] = biological target: Histone-lysine N-methyltransferase EZH2 (Homo sapiens) (UniProt Q15910); experiment: Inhibition of EZH2 in human ASPC1 cells assessed as effect on PITX2 mRNA level after 6 hrs by RT-PCR analysis in presence of IFN-gamma
Sequence of Histone-lysine N-methyltransferase EZH2 (Homo sapiens) (Q15910 whole entry, looked up): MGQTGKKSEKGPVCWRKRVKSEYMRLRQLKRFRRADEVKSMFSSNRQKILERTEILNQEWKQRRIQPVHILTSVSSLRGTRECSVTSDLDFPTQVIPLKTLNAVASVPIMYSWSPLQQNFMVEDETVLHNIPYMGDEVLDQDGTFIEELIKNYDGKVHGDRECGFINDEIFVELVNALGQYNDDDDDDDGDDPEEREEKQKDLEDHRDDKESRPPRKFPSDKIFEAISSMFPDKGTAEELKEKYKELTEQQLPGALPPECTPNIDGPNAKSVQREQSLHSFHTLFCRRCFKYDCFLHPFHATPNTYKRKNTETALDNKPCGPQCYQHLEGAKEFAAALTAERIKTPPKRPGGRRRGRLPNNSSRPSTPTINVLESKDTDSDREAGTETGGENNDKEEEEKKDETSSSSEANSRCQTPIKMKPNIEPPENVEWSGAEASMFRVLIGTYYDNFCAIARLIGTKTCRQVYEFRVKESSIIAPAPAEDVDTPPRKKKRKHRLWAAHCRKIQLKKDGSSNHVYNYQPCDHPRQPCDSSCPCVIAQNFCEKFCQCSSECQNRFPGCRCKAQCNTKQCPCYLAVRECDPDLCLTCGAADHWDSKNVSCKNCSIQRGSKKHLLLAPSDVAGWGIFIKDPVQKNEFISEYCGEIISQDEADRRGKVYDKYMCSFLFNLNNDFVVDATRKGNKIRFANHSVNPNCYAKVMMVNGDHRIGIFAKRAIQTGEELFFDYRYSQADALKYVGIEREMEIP
Outline: (§1)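 Cells were treated for two four-day cycles with 2 μM GSK343 or UNC1999, then left untreated or stimulated with human IFNγ for 6 h. mRNA was measured by reverse transcription quantitative PCR and normalized to β-actin. Three biological replicates were run per treatment group.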

[2] = biological target: Histone-lysine N-methyltransferase EZH2 (Homo sapiens) (UniProt Q15910); experiment: Inhibition of EZH2 in human A549 cells assessed as effect on PITX2 mRNA level after 6 hrs by RT-PCR analysis; outline: as §1
[3] = biological target: Histone-lysine N-methyltransferase EZH2 (Homo sapiens) (UniProt Q15910); experiment: Inhibition of EZH2 in human MCF7 cells assessed as effect on IRF1 mRNA level after 6 hrs by RT-PCR analysis; outline: as §1
[4] = biological target: Histone-lysine N-methyltransferase EZH2 (Homo sapiens) (UniProt Q15910); experiment: Inhibition of EZH2 in human HeLa cells assessed as effect on PITX2 mRNA level after 6 hrs by RT-PCR analysis; outline: as §1
[5] = biological target: Histone-lysine N-methyltransferase EZH2 (Homo sapiens) (UniProt Q15910); experiment: Inhibition of EZH2 in human HeLa cells assessed as effect on IRF1 mRNA level after 6 hrs by RT-PCR analysis in presence of IFN-gamma; outline: as §1
[6] = biological target: Histone-lysine N-methyltransferase EZH2 (Homo sapiens) (UniProt Q15910); experiment: Inhibition of EZH2 in human HeLa cells assessed as increase in IFN-gamma-induced SUZ12-repressed ISGs mRNA level after 6 hrs by RT-PCR analysis; outline: as §1
[7] = biological target: Histone-lysine N-methyltransferase EZH2 (Homo sapiens) (UniProt Q15910); experiment: Inhibition of EZH2 in human A549 cells assessed as increase in LPS-induced IL-6 level for 24 hrs by ELISA
Outline: (§2)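 A549 cells were pretreated for two four-day cycles with 2 μM UNC1999 or with DMSO. They were seeded at 3×10^4/well, allowed to settle for 4 h, then given the indicated concentrations of IFNγ, IL1β, LPS or TNFα for 24 h. Secreted IL6, IL8 or CXCL10 in the supernatant was measured by ELISA in duplicate. n = 3; ANOVA followed by Fisher test.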

[8] = biological target: Histone-lysine N-methyltransferase EZH2 (Homo sapiens) (UniProt Q15910); experiment: Inhibition of EZH2 in human A549 cells assessed as effect on HPRT mRNA level after 6 hrs by RT-PCR analysis; outline: as §1
[9] = biological target: Histone-lysine N-methyltransferase EZH2 (Homo sapiens) (UniProt Q15910); experiment: Inhibition of EZH2 in human A549 cells assessed as effect on IRF1 mRNA level after 6 hrs by RT-PCR analysis in presence of IFN-gamma; outline: as §1
[10] = biological target: Histone-lysine N-methyltransferase EZH2 (Homo sapiens) (UniProt Q15910); experiment: Inhibition of EZH2 in human A549 cells assessed as increase in TNF-alpha-induced IL-8 level for 24 hrs by multiplexing laser bead assay
Outline: (§3)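 A549 cells were pretreated with vehicle or UNC1999 over two four-day cycles at 2 μM. They were seeded at 3×10^4/well, rested for 4 h, then exposed for 24 h to no stimulus, 5 μg/ml E. coli LPS or 10 U/ml TNFα. Secreted cytokines in the supernatants were quantified by a 41-plex laser bead assay.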

[11] = biological target: Histone-lysine N-methyltransferase EZH2 (Homo sapiens) (UniProt Q15910); experiment: Inhibition of EZH2 in human ASPC1 cells assessed as effect on IRF1 mRNA level after 6 hrs by RT-PCR analysis in presence of IFN-gamma; outline: as §1
[12] = biological target: Histone-lysine N-methyltransferase EZH2 (Homo sapiens) (UniProt Q15910); experiment: Inhibition of EZH2 in human A549 cells assessed as increase in LPS-induced IL-8 level for 24 hrs by ELISA; outline: as §2
[13] = biological target: Histone-lysine N-methyltransferase EZH2 (Homo sapiens) (UniProt Q15910); experiment: Inhibition of EZH2 in human A549 cells assessed as increase in LPS-induced CCL-5 level for 24 hrs by multiplexing laser bead assay; outline: as §3
[14] = biological target: Histone-lysine N-methyltransferase EZH2 (Homo sapiens) (UniProt Q15910); experiment: Inhibition of EZH2 in human A549 cells assessed as increase in LPS-induced IL-8 level for 24 hrs by multiplexing laser bead assay; outline: as §3
[15] = biological target: Histone-lysine N-methyltransferase EZH2 (Homo sapiens) (UniProt Q15910); experiment: Inhibition of EZH2 in human MCF7 cells assessed as effect on HPRT mRNA level after 6 hrs by RT-PCR analysis; outline: as §1
[16] = biological target: Histone-lysine N-methyltransferase EZH2 (Homo sapiens) (UniProt Q15910); experiment: Inhibition of EZH2 in human MCF7 cells assessed as effect on PITX2 mRNA level after 6 hrs by RT-PCR analysis
Outline: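 Cells pretreated for two 4-day cycles with 2 µM GSK343 or UNC1999, then left unstimulated or given human IFNγ for 6 h. RNA reverse-transcribed and measured by quantitative PCR, normalized to β-actin. Three biological replicates per treatment group.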

[17] = biological target: Histone-lysine N-methyltransferase EZH2 (Homo sapiens) (UniProt Q15910); experiment: Inhibition of EZH2 in human A549 cells assessed as increase in TNF-alpha-induced CCL7 level for 24 hrs by multiplexing laser bead assay; outline: as §3
[18] = biological target: Histone-lysine N-methyltransferase EZH2 (Homo sapiens) (UniProt Q15910); experiment: Inhibition of EZH2 in human HeLa cells assessed as effect on HPRT mRNA level after 6 hrs by RT-PCR analysis; outline: as §1
[19] = biological target: Histone-lysine N-methyltransferase EZH2 (Homo sapiens) (UniProt Q15910); experiment: Inhibition of EZH2 in human A549 cells assessed as increase in IFN-gamma-induced CXCL10 level for 24 hrs by ELISA; outline: as §2
[20] = biological target: Histone-lysine N-methyltransferase EZH2 (Homo sapiens) (UniProt Q15910); experiment: Inhibition of EZH2 in human A549 cells assessed as increase in TNF-alpha-induced IL-6 level for 24 hrs by ELISA; outline: as §2
[21] = biological target: Histone-lysine N-methyltransferase EZH2 (Homo sapiens) (UniProt Q15910); experiment: Inhibition of EZH2 in human A549 cells assessed as increase in TNF-alpha-induced CXCL-10 level for 24 hrs by multiplexing laser bead assay; outline: as §3
[22] = biological target: Histone-lysine N-methyltransferase EZH2 (Homo sapiens) (UniProt Q15910); experiment: Inhibition of EZH2 in human A549 cells assessed as increase in LPS-induced IL-6 level for 24 hrs by multiplexing laser bead assay; outline: as §3
[23] = biological target: Histone-lysine N-methyltransferase EZH2 (Homo sapiens) (UniProt Q15910); experiment: Inhibition of EZH2 in human ASPC1 cells assessed as increase in IFN-gamma-induced SUZ12-repressed ISGs mRNA level after 6 hrs by RT-PCR analysis; outline: as §1
[24] = biological target: Histone-lysine N-methyltransferase EZH2 (Homo sapiens) (UniProt Q15910); experiment: Inhibition of EZH2 in human A549 cells assessed as effect on PITX2 mRNA level after 6 hrs by RT-PCR analysis in presence of IFN-gamma; outline: as §1
[25] = biological target: Histone-lysine N-methyltransferase EZH2 (Homo sapiens) (UniProt Q15910); experiment: Inhibition of EZH2 in human A549 cells assessed as increase in TNF-alpha-induced IL-6 level for 24 hrs by multiplexing laser bead assay; outline: as §3
[26] = biological target: Histone-lysine N-methyltransferase EZH2 (Homo sapiens) (UniProt Q15910); experiment: Inhibition of EZH2 in human MCF7 cells assessed as decrease in H3K27me3 levels at 2 uM after 6 hrs by Western blot analysis
[27] = biological target: Histone-lysine N-methyltransferase EZH2 (Homo sapiens) (UniProt Q15910); experiment: Inhibition of EZH2 in human HeLa cells assessed as decrease in H3K27me3 levels at 2 uM after 6 hrs by Western blot analysis

inhibition [1]: inactive
inhibition [2]: inactive
inhibition [3]: inactive
inhibition [4]: inactive
inhibition [5]: inactive
inhibition [6]: Active
inhibition [7]: Active
inhibition [8]: inactive
inhibition [9]: inactive
inhibition [10]: Active
inhibition [11]: inactive
inhibition [12]: Active
inhibition [13]: Active
inhibition [14]: Active
inhibition [15]: inactive
inhibition [16]: inactive
inhibition [17]: Active
inhibition [18]: inactive
inhibition [19]: Active
inhibition [20]: Active
inhibition [21]: Active
inhibition [22]: Active
inhibition [23]: Active
inhibition [24]: inactive
inhibition [25]: Active
inhibition [26]: Active
inhibition [27]: Active
SMILES: CCCc1cc(C)[nH]c(=O)c1CNC(=O)c1cc(-c2ccc(N3CCN(C(C)C)CC3)nc2)cc2c1cnn2C(C)C
